How the values were obtained:
[1] = Dissociation constant, pKa of compound; type: physicochemical
[2] = Drug uptake in human SK-N-SH cells assessed as [125I]-2'-deoxy-5-iodo-uridine level at 38 kBq/mL after 1 hr by gamma counting method; type: ADME, cell-based
Summary of the method: (§1)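 SK-N-SH cells were exposed to 125I compound at an extracellular 38 kBq/mL for 1 h or continuously for 24 h. Cell-associated 125I was gamma-counted per cell.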

[3] = Stability in mouse serum incubated up to 6 hrs by HPLC analysis; type: ADME, cell-free
[4] = Partition coefficient, logP of compound; type: physicochemical; details: octanol/water
[5] = Drug uptake in human SK-N-SH cells assessed as [125I]-2'-deoxy-5-iodo-uridine level at 38 kBq/mL after 24 hrs by gamma counting method; type: ADME, cell-based; summary of the method: as §1
[6] = Stability in human serum assessed as intact compound level after 5 mins by HPLC analysis; type: ADME, cell-free; details: read-out: Stability
Summary of the method: (§2)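 Radioiodinated guanidines were incubated in mouse, human or pig serum and analyzed by radio-HPLC on a C18 column at 0.8 mL/min. The gradient was 0–95% CH3CN over 50 min, then 95% for 20 min. Intact compound was fitted to monoexponential degradation to give half-life. Values are average ± std err.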

[7] = Drug recovery in mouse N1E-115 cells assessed as [125I]-2'-deoxy-5-iodo-uridine level in nucleus after 24 hrs by gamma counting method relative to control; type: ADME, cell-based; details: n1e-115, 24 h, in the assay text read “in DNA” for “in nucleus”
Summary of the method: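 N1E-115 murine neuroblastoma cells were incubated 24 h with 125I agent. Subcellular fractions (cytoplasm, nucleus, DNA pellet) were gamma-counted as percentage of recovered 125I.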

[8] = Stability in mouse serum incubated up to 24 hrs by HPLC analysis; type: ADME, cell-free
[9] = Stability in human serum assessed as intact compound level after 60 mins by HPLC analysis; type: ADME, cell-free; details: read-out: Stability; summary of the method: as §2
[10] = Half life in human serum incubated up to 24 hrs by HPLC analysis; type: ADME, cell-free
[11] = Drug uptake in human SK-N-SH cells using 125I labelled compound by gamma counting method; type: ADME, cell-based
[12] = Stability in human SK-N-SH cells assessed as parent compound level after 24 hrs by HPLC analysis; type: ADME, cell-based; details: read-out: Stability
Summary of the method: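 The compound was incubated 24 h in cell culture medium without cells or with SK-N-SH cells. Intact compound and 125IUdR catabolite were quantified by radio-HPLC on a C18 column at 0.8 mL/min, with a 0–95% CH3CN gradient over 50 min and 95% for 20 min.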

[13] = target: T1, Sodium-dependent noradrenaline transporter (Homo sapiens, UniProt P23975); assay: Substrate activity at NET in human SK-N-SH cells assessed as drug uptake per cell at 37 kBq/ml incubated for 1 hr in presence of nonradioactive MIBG at 37 degC by filtration based gamma counting method; type: ADME
T1 sequence (P23975 whole entry): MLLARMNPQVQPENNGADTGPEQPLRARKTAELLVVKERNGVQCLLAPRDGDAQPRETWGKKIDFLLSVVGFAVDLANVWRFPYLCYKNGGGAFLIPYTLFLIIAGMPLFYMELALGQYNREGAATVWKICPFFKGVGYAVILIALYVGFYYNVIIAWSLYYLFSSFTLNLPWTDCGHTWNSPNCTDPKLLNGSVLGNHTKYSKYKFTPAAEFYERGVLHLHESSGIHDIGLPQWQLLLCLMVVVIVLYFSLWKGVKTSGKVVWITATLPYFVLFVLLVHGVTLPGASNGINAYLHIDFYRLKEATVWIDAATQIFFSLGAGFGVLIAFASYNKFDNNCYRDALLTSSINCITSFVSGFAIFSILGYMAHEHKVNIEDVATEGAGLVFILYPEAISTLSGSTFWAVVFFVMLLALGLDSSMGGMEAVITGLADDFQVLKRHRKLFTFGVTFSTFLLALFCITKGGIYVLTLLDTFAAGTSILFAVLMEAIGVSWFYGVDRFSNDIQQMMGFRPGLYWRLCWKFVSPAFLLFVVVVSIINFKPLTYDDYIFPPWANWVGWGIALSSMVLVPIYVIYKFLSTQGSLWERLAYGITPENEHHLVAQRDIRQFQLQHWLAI

[14] = Drug uptake in human SK-N-SH cells assessed as level of 125I-incorporation into DNA incubated 1 hr followed by compound washout with non-radioactive medium/PBS and measured after 23 hrs by gamma counting method relative to control; type: ADME, cell-based
Summary of the method: (§3)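 SK-N-SH cells exposed to the 125I-labelled guanidine for 1 h, then washed with nonradioactive medium and PBS. Cells were either processed at once (1 h) or given fresh nonradioactive medium and returned to the incubator for 23 h (24 h). Subcellular fractions (cytoplasm, DNA) were counted by γ-counter. Values are mean and SD, n ≥ 3.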

[15] = Drug uptake in human SK-N-SH cells assessed as level of 125I-incorporation into DNA after 1 hr and followed by compound washout with non-radioactive medium/PBS and measured immediately by gamma counting method relative to control; type: ADME, cell-based; summary of the method: as §3
[16] = target: T1, Sodium-dependent noradrenaline transporter; assay: Substrate activity at NET in human SK-N-SH cells assessed as drug uptake per cell at 37 kBq/ml incubated for 1 hr in presence of nonradioactive MIBG at 4 degC by filtration based gamma counting method; type: ADME
[17] = system: SK-N-SH; assay: Anticlonogenic activity against human SK-N-SH cells assessed as number of colonies at 39.3+/- 0.3 kBq/mL after 24 hr by crystal violet staining based assay; type: functional
Summary of the method: (§4)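 SK-N-SH cells exposed for 1 h to 125I-MIBG (39.3 ± 0.3 kBq/mL extracellular) or IDG (40 ± 0.5 kBq/mL). For the 1 h group, cells were washed with nonradioactive medium and PBS, harvested with trypsin and replated for the clonogenic assay. For the 24 h group, cells were washed, given fresh nonradioactive medium and incubated a further 23 h before plating. Colonies were counted.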

[18] = Drug level in tumor of NCR nu/nu mouse xenografted with human BE(2)-C cells at 0.83 +/- 0.09 MBq administered intratumorally after 24 hrs by gamma counting analysis; type: ADME, tissue-based, Neoplasm; details: in vivo, other
Summary of the method: (§5)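 Athymic Ncr nu/nu female and male mice bearing subcutaneous BE(2)-C xenografts received intratumor injections of the 125I agent. Tissues, tumor and blood were collected at 24 h and counted for radioactivity, expressed as %ID/g. Tumor-to-blood ratios were derived.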

[19] = Drug uptake in cytoplasm of human SK-N-SH cells at 39.3 +/- 0.3 kBq/mL after 24 hrs by gamma counting method relative to control; type: ADME, subcellular
Summary of the method: (§6)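 SK-N-SH cells were exposed 1 h to 125I compound (≈39–40 kBq/mL), then washed with nonradioactive medium and PBS. Cells were processed immediately (1 h) or re-incubated in fresh medium for 23 h (24 h). Cytoplasmic, nuclear and DNA fractions were gamma-counted.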

[20] = Drug uptake in cytoplasm of human SK-N-SH cells at 39.3 +/- 0.3 kBq/mL after 1 hr and followed by compound washout with non-radioactive medium/PBS and measured immediately by gamma counting method relative to control; type: ADME, subcellular; summary of the method: as §6
[21] = Drug level in tumor of NCR nu/nu mouse xenografted with human BE(2)-C cells at 0.44 +/- 0.1 MBq administered intratumorally after 24 hrs by gamma counting method; type: ADME, tissue-based, Neoplasm; details: in vivo, other; summary of the method: as §5
[22] = system: SK-N-SH; assay: Anticlonogenic activity against human SK-N-SH cells assessed as number of colonies at 39.3+/- 0.3 kBq/mL after 1 hr by crystal violet staining based assay; type: functional; summary of the method: as §4
[23] = Ratio of tumor to blood concentration in NCR nu/nu mouse xenografted with human BE(2)-C cells at 0.44 +/- 0.1 MBq administered intratumorally after 24 hrs by gamma counting method; type: ADME, tissue-based; details: tumour, other
Summary of the method: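 Athymic Ncr nu/nu female and male mice bearing subcutaneous BE(2)-C xenografts were given a single intratumoral injection of the 125I-labelled agent. Tumor and tissues were collected at 24 h, 125I was γ-counted, and uptake was expressed as %ID/g. The tumor-to-blood ratio was derived from the %ID/g values.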

[24] = Drug level in adrenal gland of NCR nu/nu mouse xenografted with human BE(2)-C cells at 0.44 +/- 0.1 MBq administered intratumorally after 24 hrs by gamma counting method; type: ADME, tissue-based; details: in vivo, other; summary of the method: as §5

pKa [1]	logP [4]	Stability [8]	half-life [10] [min]	Drug uptake [11]	Compound	further results
11.5	-1.3	–	–	–	N=C(N)NC[C@H]1O[C@@H](n2cc([125I])c(=O)[nH]c2=O)C[C@@H]1O	Drug uptake [2]: 0.00001 mBq; Stability [3]: Unstable; Drug uptake [5]: 0.00054 mBq
12.2	-0.2	Unstable	53.4	Dose-dependent effect and Tde	N=C(N)NCCCCCC(=O)OC[C@H]1O[C@@H](n2cc([125I])c(=O)[nH]c2=O)C[C@@H]1O	remaining at 5 min [6]: 77%; Drug recovery [7]: > 99%; remaining at 1 h [9]: 47%; remaining at 24 h [12]: 30%
11.8	1.63	–	–	–	N=C(N)NCc1cccc(I)c1 [IOBENGUANE]	–

Second part, the compound before the results:

Compound	pKa [1]	logP [4]	Stability [8]	half-life [10] [min]	Drug uptake [11]	further results
CC(C)(C)c1cc(C(C)(C)C)c2c(c1F)COP(=O)(OC[C@H]1O[C@@H](n3cc([125I])c(=O)[nH]c3=O)C[C@@H]1OC(=O)CCCCCNC(=N)N)O2 (some centres undefined)	12.1	4.58	Unstable	900	Dose-dependent effect and Tde	Drug uptake [13]: 1.85 mBq; Drug uptake [14]: 42%; Drug uptake [15]: 14%; Drug uptake [16]: 0.05 mBq
N=C(N)NCCC(=O)OC[C@H]1O[C@@H](n2cc([125I])c(=O)[nH]c2=O)C[C@@H]1O	11.9	-1.48	Unstable	23.4	Dose-dependent effect and Tde	–
N=C(N)NCc1ccc(C(=O)OC[C@H]2O[C@@H](n3cc([125I])c(=O)[nH]c3=O)C[C@@H]2O)cc1	11.9	0.26	Unstable	45.6	Dose-dependent effect and Tde	–
N=C(N)NCc1cccc([125I])c1	–	–	–	–	–	Activity [17]: 250; Drug recovery [7]: 0%; Drug uptake [18]: 1.85 % ID/g; Drug uptake [19]: 74%; Drug uptake [20]: 87%; Drug uptake [21]: 1.85 % ID/g; Activity [22]: 229; Ratio [23]: 19; Drug uptake [24]: 4.64 % ID/g
